Measured values taken from ChEMBL document CHEMBL1153953, “Synthesis and pharmacological evaluation of coumarin derivatives as cannabinoid receptor antagonists and inverse agonists” (Bioorg Med Chem, 2009).

Legend:
Cannabinoid receptor 1 = Cannabinoid receptor 1 (Rattus norvegicus, UniProt P20272); test: Displacement of [3H]CP-55940 from cannabinoid CB1 receptor in rat brain cortical membrane; assay type: cell membranes
Cannabinoid receptor 2 [1] = target: T1, Cannabinoid receptor 2 (Homo sapiens, UniProt P34972); test: Displacement of [3H]CP-55940 from human recombinant cannabinoid CB2 receptor expressed in HEK293 cells; assay type: cell-based
T1 sequence (P34972 whole entry): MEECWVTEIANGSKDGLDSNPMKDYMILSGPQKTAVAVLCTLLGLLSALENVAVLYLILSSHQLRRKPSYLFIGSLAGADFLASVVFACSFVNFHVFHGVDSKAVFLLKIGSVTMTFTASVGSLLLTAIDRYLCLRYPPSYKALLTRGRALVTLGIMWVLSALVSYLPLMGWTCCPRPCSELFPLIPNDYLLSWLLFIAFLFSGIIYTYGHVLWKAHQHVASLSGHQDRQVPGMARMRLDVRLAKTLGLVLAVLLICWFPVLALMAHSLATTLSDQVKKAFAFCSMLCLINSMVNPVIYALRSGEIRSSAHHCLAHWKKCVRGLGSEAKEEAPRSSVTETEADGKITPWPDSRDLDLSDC

[2] = target: Cannabinoid receptor 1 (Rattus norvegicus) (UniProt P20272); test: Displacement of [3H]CP-55940 from cannabinoid CB1 receptor in rat brain cortical membrane at 10 uM; assay type: cell membranes
Chain of Cannabinoid receptor 1 (Rattus norvegicus) (P20272 whole entry): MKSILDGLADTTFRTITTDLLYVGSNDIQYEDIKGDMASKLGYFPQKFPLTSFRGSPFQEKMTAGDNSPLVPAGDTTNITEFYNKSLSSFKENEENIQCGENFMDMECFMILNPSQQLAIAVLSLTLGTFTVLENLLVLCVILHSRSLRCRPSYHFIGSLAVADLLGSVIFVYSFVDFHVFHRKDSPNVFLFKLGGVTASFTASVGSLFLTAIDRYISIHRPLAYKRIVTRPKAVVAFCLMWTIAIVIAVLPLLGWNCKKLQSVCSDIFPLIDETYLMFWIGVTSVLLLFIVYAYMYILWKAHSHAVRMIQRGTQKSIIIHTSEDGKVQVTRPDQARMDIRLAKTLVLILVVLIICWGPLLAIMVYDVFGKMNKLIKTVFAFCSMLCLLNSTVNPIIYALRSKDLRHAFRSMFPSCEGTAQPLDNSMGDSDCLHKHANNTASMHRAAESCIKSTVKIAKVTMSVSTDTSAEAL
How it was run: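 Competition vs 0.5 nM [3H]CP55,940 on rat brain cortical membranes (cortex homogenized in 0.32 M sucrose, differentially centrifuged), 50 µg protein/well, in 50 mM Tris-HCl pH 7.4, 3 mM MgCl2, 0.1% BSA; 2.5% DMSO final; rt, 2 h, started by protein; nonspecific with 10 µM unlabeled CP55,940; GF/C filtration, scintillation counting; ≥3 experiments in triplicate.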

Cannabinoid receptor 2 [3] = target: T1, Cannabinoid receptor 2; test: Displacement of [3H]CP-55940 from human recombinant cannabinoid CB2 receptor expressed in HEK293 cells at 10 uM; assay type: cell-based
How it was run: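 Competition vs 0.5 nM [3H]CP55,940 using commercial HEK293 EBNA membranes expressing human CB2, 50 µg protein/well, in 50 mM Tris-HCl pH 7.4, 3 mM MgCl2, 0.1% BSA; 2.5% DMSO final; rt, 2 h, started by protein; nonspecific with 10 µM unlabeled CP55,940; GF/C filtration, scintillation counting; ≥3 experiments in duplicate.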

[4] = target: Cannabinoid receptor 1 (Homo sapiens) (UniProt P21554); test: Inverse agonist activity at human recombinant cannabinoid CB1 receptor expressed in HEK293 cells assessed as decrease in GTPgammaS binding at 30 uM by liquid scintillation counting relative to CP-55940; assay type: functional, cell-based; parameters: scale not given: the % may be the effect or the level left
Chain of Cannabinoid receptor 1 (Homo sapiens) (P21554 whole entry): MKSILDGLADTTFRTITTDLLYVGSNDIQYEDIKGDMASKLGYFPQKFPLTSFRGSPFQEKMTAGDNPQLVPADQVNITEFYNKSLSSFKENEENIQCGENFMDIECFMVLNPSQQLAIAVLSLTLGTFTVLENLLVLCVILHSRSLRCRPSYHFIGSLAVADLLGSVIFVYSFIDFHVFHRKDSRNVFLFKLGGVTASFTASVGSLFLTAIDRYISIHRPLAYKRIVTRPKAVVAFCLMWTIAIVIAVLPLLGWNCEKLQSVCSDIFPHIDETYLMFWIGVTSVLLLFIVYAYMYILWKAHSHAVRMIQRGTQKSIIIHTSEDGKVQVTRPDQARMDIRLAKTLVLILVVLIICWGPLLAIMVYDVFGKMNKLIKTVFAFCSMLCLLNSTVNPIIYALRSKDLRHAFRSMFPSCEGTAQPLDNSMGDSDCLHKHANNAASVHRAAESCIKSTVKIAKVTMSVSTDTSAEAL

[5] = target: Cannabinoid receptor 1 (Rattus norvegicus) (UniProt P20272); test: Antagonist activity at cannabinoid CB1 receptor in rat brain cortical membrane assessed as effect on GTPgammaS binding at 30 uM by liquid scintillation counting relative to CP-55940; assay type: functional, cell membranes; parameters: scale not given: the % may be the effect or the level left

Chain of Cannabinoid receptor 1 (P20272 whole entry): as the sequence (P20272 whole entry) above

SMILES	Ki (Cannabinoid receptor 1)	Ki (Cannabinoid receptor 2 [1])	Activity [2]	Activity (Cannabinoid receptor 2 [3])	Activity [4]	Activity [5]
COc1ccc(Br)c2c1C=C(C(C)=O)C(C)O2 (centres undefined)	> 10 µM	> 10 µM	34%	7%	–	–
COc1ccc(Cc2cc3c(OC)cc(C)cc3oc2=O)cc1	6.14 µM	5.81 µM	–	–	-10%	13%
Cc1cc2c(ccc3ccccc32)oc1=O	> 10 µM	≥ 10 µM	10%	2%	–	–
CCOC(=O)/C(=C/C=C/c1ccccc1)C(=O)Oc1c(C2SCCS2)ccc2c1C=CC(C)(C)O2	1.37 µM	> 10 µM	–	22%	–	–
COc1ccccc1Cc1cc2c(C(C)C)ccc(C)c2oc1=O	6.18 µM	5.67 µM	–	–	–	–
COc1ccc2cc(C)c(=O)oc2c1	≥ 10 µM	≥ 10 µM	1%	2%	–	–
COc1cc(C)cc2oc(=O)c(Cc3ccc(Cl)cc3)cc12	2.08 µM	9.39 µM	–	–	–	–
O=c1oc2ccc3ccccc3c2cc1Cc1ccccc1	4.19 µM	≥ 10 µM	–	59%	-21%	15%
COc1ccc2oc(=O)c(Cc3ccccc3)cc2c1	≥ 10 µM	> 10 µM	8%	37%	–	–
COc1ccccc1Cc1cc2c(ccc3ccccc32)oc1=O	> 10 µM	2.06 µM	41%	–	–	–
COc1ccc2cc(Cc3ccccc3)c(=O)oc2c1	> 10 µM	> 10 µM	31%	33%	–	–
Cc1cc2c(C(C)C)ccc(C)c2oc1=O	> 10 µM	> 10 µM	26%	0%	–	–
COc1cccc2oc(=O)c(Cc3ccccc3)cc12	19.1 µM	> 10 µM	–	28%	–	–
COc1cccc(Cc2cc3c(OC)cc(C)cc3oc2=O)c1	4.11 µM	3.37 µM	–	–	–	–
COc1cc(C)cc2oc(=O)c(Cc3ccccc3)cc12	3.46 µM	≥ 10 µM	–	45%	-8%	3%
Cc1c(C(=O)NN2CCOCC2)nn(-c2ccc(Cl)cc2Cl)c1-c1ccc(I)cc1	–	–	–	–	-19%	2%
COc1cc(C)cc2oc(=O)c(Cc3ccccc3C)cc12	1.17 µM	2.16 µM	–	–	–	–
COc1ccccc1Cc1cc2c(OC)ccc(C)c2oc1=O	12.3 µM	3.65 µM	–	–	–	–
COc1cc(Br)cc2cc(C)c(=O)oc12	> 10 µM	> 10 µM	17%	9%	–	–

SMILES	Ki (Cannabinoid receptor 1)	Ki (Cannabinoid receptor 2 [1])	Activity [2]	Activity (Cannabinoid receptor 2 [3])	Activity [4]	Activity [5]
COc1cc(C)cc2oc(=O)c(Cc3ccccc3Cl)cc12	0.978 µM	1.54 µM	–	–	–	–
COc1cccc2cc(C)c(=O)oc12	≥ 10 µM	> 10 µM	6%	4%	–	–
Cc1cc2cc(Cl)cc(Br)c2oc1=O	≥ 10 µM	≥ 10 µM	8%	3%	–	–
COc1ccccc1Cc1cc2c(OC)cccc2oc1=O	9.57 µM	3.49 µM	–	–	–	–
O=C1C2=Cc3ccccc3OC2CC/C1=C\c1ccccc1O (centres undefined)	4.9 µM	> 10 µM	–	37%	–	–
Cc1ccc(C(C)C)c2cc(Cc3ccccc3)c(=O)oc12	2.76 µM	4.27 µM	–	–	-9%	19%
COc1cccc2cc(Cc3ccccc3)c(=O)oc12	≥ 10 µM	≥ 10 µM	6%	25%	–	–
Cc1cc2cc(I)ccc2oc1=O	> 10 µM	> 10 µM	12%	10%	–	–
O=c1oc2ccccc2cc1Cc1ccccc1	> 10 µM	> 10 µM	18%	28%	–	–
COc1ccc(Cc2cc3c(OC)cc(C)cc3oc2=O)c(OC)c1	6.23 µM	2.78 µM	–	–	–	–
COc1cc(C)cc2oc(=O)c(Cc3ccccc3O)cc12	1.1 µM	5.24 µM	–	–	–	–
CC1(C)Oc2c(cccc2-c2ccccc2)C=C1C=O	≥ 10 µM	> 10 µM	46%	3%	–	–
O=c1oc2ccc(I)cc2cc1Cc1ccccc1	> 10 µM	≥ 10 µM	31%	44%	–	–
COc1cc(C)cc2oc(=O)c(Cc3ccc(C)cc3)cc12	9.14 µM	4.76 µM	–	–	–	–
O=c1oc2ccc([N+](=O)[O-])cc2cc1Cc1ccccc1	> 10 µM	> 10 µM	32%	15%	–	–
COc1ccccc1Cc1cc2c(OC)cc(C)cc2oc1=O	0.738 µM	1.03 µM	–	–	-16%	-2%
COc1ccc(Br)c2oc(=O)c(Cc3ccccc3)cc12	> 10 µM	> 10 µM	39%	29%	–	–
COc1ccc2oc(=O)c(C)cc2c1	> 10 µM	≥ 10 µM	15%	7%	–	–
